Assay [1] concerns MDCK cells. The assay is described as follows: Actomyosin organization by IF. It counts as cell-based, canine.
Assay [2] concerns SGEF. Kind of assay: Yeast two-hybrid screen with full-length human SGEF as bait. The settings on record: mouse kidney cDNA library. It counts as binding.
For assay [3], the system named is SGEF. Kind of assay: Coimmunoprecipitation of Dlg1 constructs with SGEF, HEK293FT lysates. Type of assay: binding, Human. The following applies: WB. In short, it runs like this: (§1)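 HEK293FT cells were co-transfected by calcium phosphate; medium was changed at 24 h and cells harvested at 48 h. Lysis was in Tris-HCl pH 7.4, MgCl2, 150 mM NaCl, 1% Triton X-100 and protease inhibitors. Equal protein was incubated with GFP-Trap beads for 1 h at 4°C, washed four times, then immunoblotted with anti-GFP and anti-myc (or anti-His).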

For another assay, the system named is Dlg1. Kind of assay: Coimmunoprecipitation of SGEF constructs with GFP-Dlg1, HEK293FT lysates. Type of assay: binding, Mouse. The following applies: GFP-trap nanobodies, WB. Put shortly: as §1
In a further assay the test system is Xenopus embryos. Kind of assay: Junctional localization in gastrula-stage embryos. It counts as in vivo, Xenopus laevis. The settings on record: live confocal, mNeon-tagged. In short, it runs like this:
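Embryos were microinjected in the animal hemisphere with mRNAs, either at the two-cell stage (each cell twice) or at the four-cell stage (once). They were raised to gastrula stage (10.5–12) and live-imaged by confocal. mNeon-tagged protein was coexpressed with BFP-ZO-1 (tight junction marker) and PLEKHA7-mCherry (adherens junction marker), and the junctional-to-cytosolic intensity ratio was quantified.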

In assay [4] the test system is MDCK cells. The assay is described as follows: Height of MDCK monolayer, confocal XZ. Type of assay: cell-based, canine. The settings on record: average, n = 50 cells. Put shortly:
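Confocal XZ sections of confluent control, SGEF-knockdown and rescue MDCK monolayers were acquired on a Leica SP8. Cells were stained for E-cadherin, β-catenin and nuclei, or for F-actin and Hoechst, and monolayer height was measured.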

The next assay relates to Scribble. Kind of assay: Coimmunoprecipitation of SGEF constructs with GFP-Scribble, HEK293FT lysates. It counts as binding, Human. The settings on record: GFP-trap nanobodies, WB.
For assay [5], the system named is MDCK cells. The assay is described as follows: Zigzag index of tight junctions. Type of assay: cell-based, canine.
The next assay deals with RhoG. The assay is described as follows: RhoG activity pulldown. Type of assay: cell-based, canine. The following applies: normalized to total RhoG, three independent experiments. In short, it runs like this:
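Active RhoG was pulled down with GST–ELMO from total lysates of control, SGEF-knockdown and rescue MDCK cells, then immunoblotted with anti-RhoG. Active levels were normalised to total RhoG; mean ± SEM of three independent experiments.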

Assay [6] relates to Scribble/SGEF/Dlg1 ternary complex. Kind of assay: Coprecipitation of Scribble with GFP-Dlg1. It counts as binding. The following applies: HA-Scribble and GFP-Dlg1 coexpressed, IP anti-GFP, HEK293.
The test system of assay [7] is MDCK cells. Kind of assay: Protein levels and junctional localization by WB and IF. It counts as cell-based, canine. In short, it runs like this: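 Total lysates of confluent control, SGEF-knockdown and WT-rescue MDCK cells were immunoblotted, with tubulin as loading control. For immunofluorescence, cells were fixed in 3.7% paraformaldehyde, permeabilised with 0.1% Triton X-100 and imaged by confocal. Afadin enrichment was scored as the tricellular/bicellular junction intensity ratio (≥200 junctions, at least three fields, two experiments; Mann–Whitney U test).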

Assay [8] concerns MDCK cells. The assay is described as follows: Apical cell area and axial ratio. It counts as cell-based, canine. The settings on record: major/minor axis aspect ratio. Put shortly: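 Apical cell area and axial ratio were measured in control, SGEF-knockdown and WT-rescue MDCK monolayers from two fields in each of two independent experiments (n = 100 cells for area, n = 150 for axial ratio). Plots show min-to-max spread.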

The test system of assay [9] is MDCK cells. The assay is described as follows: 3D cyst lumen formation in matrigel. It counts as cell-based, canine.

Consider eight molecules from article PMC6683736 (The Journal of Cell Biology, 2019).

`Cc1ccc2c(c1)C(=O)C1(O)CCN(c3ccccc3)C1=N2` (centres unmarked) [blebbistatin, reference compound]: the “relative strength of effect on actomyosin array and stress fibers” value with MDCK cells [1] (16 h, blebbistatin vs Y-27632) is given as “stronger effect than Y-27632”.

With “Scribble: Scribble polarity protein, 1–1,630”, the “potential binding partner for SGEF” value in the assay on SGEF [2] is reported as “potential binding partner for SGEF”.

B1: SH3 domain by itself: Dlg1 SH3 domain, 536–636 (protein, UniProt Q12959 536-636, looked up, fragment)
chain: GQAVTIVAQYRPEEYSRFEAKIHDLREQMMNSSISSGSGSLRTSQKRSLYVRALFDYDKTKDSGLPSQGLNFKFGDILHVINASDDEWWQARQVTPDGESD
modifications: SH3 domain
Turning to B1, the “interaction with SGEF” value in the assay with SGEF [3] was “no detectable binding”.

B2: SGEF 1–227: SGEF deletion mutant, binds to Scribble but not to Dlg1 (protein)
chain: MDGESEVDFSSNSITPLWRRRSIPQPHQVLGRSKPRPQSYQSPNGLLITDFPVEDGGTLLAAQIPAQVPTASDSRTVHRSPLLLGAQRRAVANGGTASPEYRAASPRLRRPKSPKLPKAVPGGSPKSPANGAVTLPAPPPPPVLRPPRTPNAPAPCTPEEDLTGLTASPVPSPTANGLAANNDSPGSGSQSGRKAKDPERGLFPGPQKSSSEQKLPLQRLPSQENEL
modifications: left off: myc (inferred from the legends of Figures 1 and 2), end not stated, kept
Take B2: the “interaction with Dlg1” value with Dlg1 is on record as “did not interact with Dlg1”. Further, in the assay on Xenopus embryos, the “localization at apical junctional complex” value is reported as “localized efficiently to the AJC”. Further, in the assay with MDCK cells [4] (Fig. 9 I), the cell height is reported as 2.99 ± 0.065 µm. Besides, the “interaction with Scribble” value in the assay on Scribble was “sufficient to interact with Scribble”.

B3: SGEF 1–400: minimum region required to bind Scribble and Dlg1, no catalytic activity (protein)
chain: MDGESEVDFSSNSITPLWRRRSIPQPHQVLGRSKPRPQSYQSPNGLLITDFPVEDGGTLLAAQIPAQVPTASDSRTVHRSPLLLGAQRRAVANGGTASPEYRAASPRLRRPKSPKLPKAVPGGSPKSPANGAVTLPAPPPPPVLRPPRTPNAPAPCTPEEDLTGLTASPVPSPTANGLAANNDSPGSGSQSGRKAKDPERGLFPGPQKSSSEQKLPLQRLPSQENELLENPSVVLSTNSPAALKVGKQQIIPKSLASEIKISKSNNQNVEPHKRLLKVRSMVEGLGGPLGHAGEESEVDNDVDSPGSLRRGLRSTSYRRAVVSGFDFDSPTSSKKKNRMSQPVLKVVMEDKEKFSSLGRIKKKMLKGQGTFDGEENAVLYQNYKEKALDIDSDEESEPKE
modifications: left off: myc (inferred from the legend of Figure 2), end not stated, kept
As to B3, in the assay on Dlg1, the “interaction with Dlg1” value is given as “able to bind to Dlg1”. The molecule further displayed a cell height in the assay on MDCK cells [4] (Fig. 9 I) of 2.57 ± 0.049 µm. Further, the “rescue of increased contractility” value in the assay with MDCK cells [1] (myosin II staining, SGEF KD background) is reported as “able to rescue the increase in contractility”. Further, in the assay with MDCK cells [5] (compared with SGEF KD, Fig. 9 J), the “zigzag index (in words)” value is recorded as “increased significantly”.

B4: SGEF WT: full-length SGEF 1–871, RhoG-specific GEF, myc- or mNeon-tagged (protein)
chain: MDGESEVDFSSNSITPLWRRRSIPQPHQVLGRSKPRPQSYQSPNGLLITDFPVEDGGTLLAAQIPAQVPTASDSRTVHRSPLLLGAQRRAVANGGTASPEYRAASPRLRRPKSPKLPKAVPGGSPKSPANGAVTLPAPPPPPVLRPPRTPNAPAPCTPEEDLTGLTASPVPSPTANGLAANNDSPGSGSQSGRKAKDPERGLFPGPQKSSSEQKLPLQRLPSQENELLENPSVVLSTNSPAALKVGKQQIIPKSLASEIKISKSNNQNVEPHKRLLKVRSMVEGLGGPLGHAGEESEVDNDVDSPGSLRRGLRSTSYRRAVVSGFDFDSPTSSKKKNRMSQPVLKVVMEDKEKFSSLGRIKKKMLKGQGTFDGEENAVLYQNYKEKALDIDSDEESEPKEQKSDEKIVIHHKPLRSTWSQLSAVKRKGLSQTVSQEERKRQEAIFEVISSEHSYLLSLEILIRMFKNSKELSDTMTKTERHHLFSNITDVCEASKKFFIELEARHQNNIFIDDISDIVEKHTASTFDPYVKYCTNEVYQQRTLQKLLATNPSFKEVLSRIESHEDCRNLPMISFLILPMQRVTRLPLLMDTICQKTPKDSPKYEVCKRALKEVSKLVRLCNEGARKMERTEMMYTINSQLEFKIKPFPLVSSSRWLVKRGELTAYVEDTVLFSRRTSKQQVYFFLFNDVLIITKKKSEESYNVNDYSLRDQLLVESCDNEELNSSPGKNSSTMLYSRQSSASHLFTLTVLSNHANEKVEMLLGAETQSERARWITALGHSSGKPPADRTSLTQVEIVRSFTAKQPDELSLQVADVVLIYQRVSDGWYEGERLRDGERGWFPMECAKEITCQATIDKNVERMGRLLGLETNV
modifications: left off: myc, end not stated, kept
As for B4, the “active RhoG level” value in the assay with RhoG was “returned to normal”. The “interaction with Dlg1” value in the assay on Dlg1 was “able to bind efficiently to Dlg1”. Also, the “localization at apical junctional complex” value with Xenopus embryos is given as “localized efficiently to the AJC”. In the assay with MDCK cells [4] (three independent experiments, Fig. 5 I), this molecule registered a cell height of 5.61 ± 0.16 µm. For the same molecule, the “actomyosin organization at apical junction” value in the assay with MDCK cells [1] (IF, HyVolution) was “restored the normal apical and basal actomyosin pattern”. Further, the “interaction with Scribble” value in the assay with Scribble is “confirmed the interaction”. Besides, the “formation of Scribble/SGEF/Dlg1 ternary complex” value in assay [6] is “Scribble coprecipitated efficiently with Dlg1”. In addition, the “β-catenin and p120-catenin localization at cell–cell junctions” value in the assay on MDCK cells [7] (IF) is reported as “restored to normal”. Also, the “localization of Scribble and Dlg1” value in the assay with MDCK cells [7] (IF, rescue of SGEF KD) was “restored the normal localization of both Scribble and Dlg1”. The cadherin-6 levels result in the assay with MDCK cells [7] (WB) is “restored to normal levels”. Further, in the assay with MDCK cells [7] (WB and IF), the “E-cadherin level and localization” value was “restored both the proper expression level and localization of E-cadherin”; the “afadin expression levels and localization at AJs” value was “rescued to normal levels”. The same molecule displayed a zigzag index in the assay on MDCK cells [5] (average, 1 = straight line, CTRL 1.24) of 1.16. The axial ratio result with MDCK cells [8] is given as “could be rescued”. Moreover, the “cysts with a single lumen” value in the assay with MDCK cells [9] (Fig. 10 D, red and dark green bars, CTRL 65%) turned out to be 36%. Further, in the assay on MDCK cells [9] (Fig. 10 D, red and orange bars, CTRL 100%), the “cysts with an open lumen” value is given as 77%. In the assay with MDCK cells [9] (IF, 3D cysts), the “E-cadherin expression in cysts” value is given as “restored to normal levels”. The “cysts with multiple open lumens” value in the assay on MDCK cells [9] (matrigel, 4 d) was 40%.

B5: GUK domain alone: Dlg1 GUK domain, 699–893 (protein, UniProt Q12959 699-893, looked up, fragment)
chain: YVLSYEPVNQQEVNYTRPVIILGPMKDRINDDLISEFPDKFGSCVPHTTRPKRDYEVDGRDYHFVTSREQMEKDIQEHKFIEAGQYNNHLYGTSVQSVREVAEKGKHCILDVSGNAIKRLQIAQLYPISIFIKPKSMENIMEMNKRLTEEQARKTFERAMKLEQEFTEHFTAIVQGDTLEDIYNQVKQIIEEQSG
modifications: GUK domain
As to B5, the “interaction with SGEF” value with SGEF [3] is reported as “able to interact with SGEF”.

B6: SGEF 1–414: N-terminal half of SGEF, ends just before DH-PH domain (protein)
chain: MDGESEVDFSSNSITPLWRRRSIPQPHQVLGRSKPRPQSYQSPNGLLITDFPVEDGGTLLAAQIPAQVPTASDSRTVHRSPLLLGAQRRAVANGGTASPEYRAASPRLRRPKSPKLPKAVPGGSPKSPANGAVTLPAPPPPPVLRPPRTPNAPAPCTPEEDLTGLTASPVPSPTANGLAANNDSPGSGSQSGRKAKDPERGLFPGPQKSSSEQKLPLQRLPSQENELLENPSVVLSTNSPAALKVGKQQIIPKSLASEIKISKSNNQNVEPHKRLLKVRSMVEGLGGPLGHAGEESEVDNDVDSPGSLRRGLRSTSYRRAVVSGFDFDSPTSSKKKNRMSQPVLKVVMEDKEKFSSLGRIKKKMLKGQGTFDGEENAVLYQNYKEKALDIDSDEESEPKEQKSDEKIVIHHKPL
modifications: left off: myc (inferred from the legends of Figures 2 and 3), end not stated, kept
As to B6, in the assay on Dlg1, the “interaction with Dlg1” value is listed as “interacted efficiently with Dlg1”. Also, the “formation of Scribble/SGEF/Dlg1 ternary complex” value in [6] is on record as “minimum SGEF mutant that can mediate the formation of the Scribble/SGEF/Dlg1 complex”.
